Drawing on ChEMBL document CHEMBL1165965, “Synthesis and structure-activity relationships of 1,2,3,4-tetrahydropyrido[2,3-b]pyrazines as potent and selective inhibitors of the anaplastic lymphoma kinase” (Bioorg Med Chem, 2010), this text covers inhibition for ten compounds.

Assay [1] concerns the target T1, Tyrosine-protein kinase ITK/TSK (Homo sapiens) (UniProt Q08881).
T1 sequence (whole entry): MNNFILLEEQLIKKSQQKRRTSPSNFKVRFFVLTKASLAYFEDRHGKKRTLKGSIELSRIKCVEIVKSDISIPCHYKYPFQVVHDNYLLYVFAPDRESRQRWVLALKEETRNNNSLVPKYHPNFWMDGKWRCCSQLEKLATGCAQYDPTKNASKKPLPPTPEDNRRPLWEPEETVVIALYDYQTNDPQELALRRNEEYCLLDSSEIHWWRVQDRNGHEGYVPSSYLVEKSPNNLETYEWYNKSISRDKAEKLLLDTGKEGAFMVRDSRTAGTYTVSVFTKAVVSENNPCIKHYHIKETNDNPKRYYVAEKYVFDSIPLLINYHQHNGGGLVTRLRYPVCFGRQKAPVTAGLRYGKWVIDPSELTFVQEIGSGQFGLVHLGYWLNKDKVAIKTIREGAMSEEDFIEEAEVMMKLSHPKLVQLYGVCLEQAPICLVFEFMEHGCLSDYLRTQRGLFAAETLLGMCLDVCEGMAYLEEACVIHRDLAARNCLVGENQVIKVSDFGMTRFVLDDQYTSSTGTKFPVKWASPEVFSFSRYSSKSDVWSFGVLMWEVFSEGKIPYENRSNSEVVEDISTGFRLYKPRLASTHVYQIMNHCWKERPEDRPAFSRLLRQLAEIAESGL
The experiment in a line: Inhibition of ITK at 1 uM. The essentials: (§1)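 Single-concentration screen on the Ambit KINOMEscan platform, run against a panel of 250–400 kinases. Per-kinase inhibition was also summarized as S(90), the fraction of kinases inhibited by more than 90%.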

For assay [2], the target named is Atypical kinase COQ8A, mitochondrial (Homo sapiens) (UniProt Q8NI60). Briefly: Inhibition of ADCK3 at 1 uM. The method in brief:
(§2)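 Ambit KINOMEscan screen at a single concentration across a 250–400 kinase panel, recorded as percent inhibition. Selectivity was expressed as S(90), the fraction of kinases inhibited >90%.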

Assay [3] deals with Tyrosine-protein kinase ABL1 (Homo sapiens) (UniProt P00519). The experiment in a line: Inhibition of ABL1 at 1 uM. The essentials: as §2
Assay [4] has as its target Serine/threonine-protein kinase PAK 4 (Homo sapiens) (UniProt O96013). Briefly: Inhibition of PAK4 at 1 uM.
Assay [5] addresses T2, Rhodopsin kinase GRK1 (Homo sapiens) (UniProt Q15835).
T2 sequence (whole entry): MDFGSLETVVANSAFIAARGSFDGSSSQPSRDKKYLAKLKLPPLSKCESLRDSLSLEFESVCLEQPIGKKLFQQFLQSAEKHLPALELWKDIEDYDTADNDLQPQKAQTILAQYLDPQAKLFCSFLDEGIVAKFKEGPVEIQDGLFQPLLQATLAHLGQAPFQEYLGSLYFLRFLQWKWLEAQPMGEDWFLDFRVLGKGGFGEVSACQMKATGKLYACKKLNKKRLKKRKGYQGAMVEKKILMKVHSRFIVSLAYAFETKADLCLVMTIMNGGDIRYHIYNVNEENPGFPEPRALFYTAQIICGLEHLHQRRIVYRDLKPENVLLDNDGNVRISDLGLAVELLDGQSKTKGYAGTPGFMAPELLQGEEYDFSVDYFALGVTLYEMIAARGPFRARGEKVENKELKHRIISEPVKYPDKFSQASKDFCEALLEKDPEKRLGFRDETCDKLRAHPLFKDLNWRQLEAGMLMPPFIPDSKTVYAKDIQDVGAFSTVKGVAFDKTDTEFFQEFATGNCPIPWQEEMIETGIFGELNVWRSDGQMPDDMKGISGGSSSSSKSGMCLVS
The experiment in a line: Inhibition of GRK1 at 1 uM.

For assay [6], the target named is 5'-AMP-activated protein kinase catalytic subunit alpha-2 (Homo sapiens) (UniProt P54646). The experiment in a line: Inhibition of AMPK-alpha2 at 1 uM. The method in brief: as §2
Assay [7] concerns the target Mast/stem cell growth factor receptor Kit (Homo sapiens) (UniProt P10721). The experiment in a line: Inhibition of KIT at 1 uM. The essentials: as §1
Assay [8] deals with T3, Inhibitor of nuclear factor kappa-B kinase subunit epsilon (Homo sapiens) (UniProt Q14164).
T3 sequence (whole entry): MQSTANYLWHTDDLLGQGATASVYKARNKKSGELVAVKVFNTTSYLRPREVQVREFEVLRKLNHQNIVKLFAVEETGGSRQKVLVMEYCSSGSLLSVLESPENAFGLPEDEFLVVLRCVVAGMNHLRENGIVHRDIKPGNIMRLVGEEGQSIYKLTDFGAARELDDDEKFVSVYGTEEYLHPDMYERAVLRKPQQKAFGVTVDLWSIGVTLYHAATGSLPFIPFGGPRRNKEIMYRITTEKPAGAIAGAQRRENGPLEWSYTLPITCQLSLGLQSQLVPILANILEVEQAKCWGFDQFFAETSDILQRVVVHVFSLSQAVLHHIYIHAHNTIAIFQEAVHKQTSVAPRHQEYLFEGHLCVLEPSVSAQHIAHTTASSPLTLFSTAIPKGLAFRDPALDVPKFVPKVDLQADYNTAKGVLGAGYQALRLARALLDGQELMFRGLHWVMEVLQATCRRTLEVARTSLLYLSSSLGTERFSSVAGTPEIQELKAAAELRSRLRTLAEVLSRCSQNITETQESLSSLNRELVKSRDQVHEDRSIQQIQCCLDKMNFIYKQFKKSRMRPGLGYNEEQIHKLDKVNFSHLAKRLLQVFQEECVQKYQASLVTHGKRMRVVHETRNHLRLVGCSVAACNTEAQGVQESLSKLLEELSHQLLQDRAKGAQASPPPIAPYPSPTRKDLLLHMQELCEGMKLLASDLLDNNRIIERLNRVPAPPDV
Briefly: Inhibition of IKK-epsilon at 1 uM.

In assay [9] the target is T4, Cytoplasmic tyrosine-protein kinase BMX (Homo sapiens) (UniProt P51813).
T4 sequence (whole entry): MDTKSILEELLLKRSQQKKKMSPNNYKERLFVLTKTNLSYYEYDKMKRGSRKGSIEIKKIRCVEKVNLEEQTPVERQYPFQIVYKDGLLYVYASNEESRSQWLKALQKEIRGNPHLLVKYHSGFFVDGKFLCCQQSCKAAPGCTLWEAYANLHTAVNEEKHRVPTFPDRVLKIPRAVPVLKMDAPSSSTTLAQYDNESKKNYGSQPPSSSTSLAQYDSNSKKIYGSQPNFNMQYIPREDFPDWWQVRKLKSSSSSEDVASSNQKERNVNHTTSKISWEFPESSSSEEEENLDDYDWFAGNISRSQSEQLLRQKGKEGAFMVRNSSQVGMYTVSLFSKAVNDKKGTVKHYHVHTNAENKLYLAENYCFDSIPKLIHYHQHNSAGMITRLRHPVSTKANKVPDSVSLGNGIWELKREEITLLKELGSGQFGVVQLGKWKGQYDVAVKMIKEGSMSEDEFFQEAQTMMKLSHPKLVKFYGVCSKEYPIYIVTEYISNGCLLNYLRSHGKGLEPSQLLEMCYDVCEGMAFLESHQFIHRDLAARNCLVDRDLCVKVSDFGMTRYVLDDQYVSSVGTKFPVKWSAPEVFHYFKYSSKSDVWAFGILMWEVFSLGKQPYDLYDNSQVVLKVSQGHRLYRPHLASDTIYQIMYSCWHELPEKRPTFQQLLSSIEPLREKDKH
The experiment in a line: Inhibition of BMX at 1 uM. The essentials:
as §2

Chain of Mast/stem cell growth factor receptor Kit (Homo sapiens) (P10721 whole entry): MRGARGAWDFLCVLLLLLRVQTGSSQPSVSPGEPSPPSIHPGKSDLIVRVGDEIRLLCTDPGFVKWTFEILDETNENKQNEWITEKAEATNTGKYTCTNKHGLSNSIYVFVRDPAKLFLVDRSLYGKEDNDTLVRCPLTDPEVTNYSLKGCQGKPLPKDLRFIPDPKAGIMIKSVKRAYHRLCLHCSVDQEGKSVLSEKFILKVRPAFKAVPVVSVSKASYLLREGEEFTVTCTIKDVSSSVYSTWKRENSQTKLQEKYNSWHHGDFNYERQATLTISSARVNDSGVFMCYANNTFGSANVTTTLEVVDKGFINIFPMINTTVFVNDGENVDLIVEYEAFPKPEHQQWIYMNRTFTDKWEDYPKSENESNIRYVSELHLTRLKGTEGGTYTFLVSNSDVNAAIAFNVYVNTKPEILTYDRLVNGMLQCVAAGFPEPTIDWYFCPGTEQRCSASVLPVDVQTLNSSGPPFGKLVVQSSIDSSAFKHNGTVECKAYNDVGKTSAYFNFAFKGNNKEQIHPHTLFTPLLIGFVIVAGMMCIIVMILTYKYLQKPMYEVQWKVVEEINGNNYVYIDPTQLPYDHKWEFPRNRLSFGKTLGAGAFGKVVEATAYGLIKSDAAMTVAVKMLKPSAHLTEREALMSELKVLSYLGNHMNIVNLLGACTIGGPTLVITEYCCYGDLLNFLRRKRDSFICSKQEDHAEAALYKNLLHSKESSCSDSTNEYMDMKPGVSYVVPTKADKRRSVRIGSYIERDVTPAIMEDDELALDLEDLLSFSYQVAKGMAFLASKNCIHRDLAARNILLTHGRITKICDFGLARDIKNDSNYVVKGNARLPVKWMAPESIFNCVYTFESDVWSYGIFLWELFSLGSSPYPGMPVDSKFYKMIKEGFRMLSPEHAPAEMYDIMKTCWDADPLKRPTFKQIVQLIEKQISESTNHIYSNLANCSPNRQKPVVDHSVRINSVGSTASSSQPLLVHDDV
Chain of Tyrosine-protein kinase ABL1 (Homo sapiens) (P00519 whole entry): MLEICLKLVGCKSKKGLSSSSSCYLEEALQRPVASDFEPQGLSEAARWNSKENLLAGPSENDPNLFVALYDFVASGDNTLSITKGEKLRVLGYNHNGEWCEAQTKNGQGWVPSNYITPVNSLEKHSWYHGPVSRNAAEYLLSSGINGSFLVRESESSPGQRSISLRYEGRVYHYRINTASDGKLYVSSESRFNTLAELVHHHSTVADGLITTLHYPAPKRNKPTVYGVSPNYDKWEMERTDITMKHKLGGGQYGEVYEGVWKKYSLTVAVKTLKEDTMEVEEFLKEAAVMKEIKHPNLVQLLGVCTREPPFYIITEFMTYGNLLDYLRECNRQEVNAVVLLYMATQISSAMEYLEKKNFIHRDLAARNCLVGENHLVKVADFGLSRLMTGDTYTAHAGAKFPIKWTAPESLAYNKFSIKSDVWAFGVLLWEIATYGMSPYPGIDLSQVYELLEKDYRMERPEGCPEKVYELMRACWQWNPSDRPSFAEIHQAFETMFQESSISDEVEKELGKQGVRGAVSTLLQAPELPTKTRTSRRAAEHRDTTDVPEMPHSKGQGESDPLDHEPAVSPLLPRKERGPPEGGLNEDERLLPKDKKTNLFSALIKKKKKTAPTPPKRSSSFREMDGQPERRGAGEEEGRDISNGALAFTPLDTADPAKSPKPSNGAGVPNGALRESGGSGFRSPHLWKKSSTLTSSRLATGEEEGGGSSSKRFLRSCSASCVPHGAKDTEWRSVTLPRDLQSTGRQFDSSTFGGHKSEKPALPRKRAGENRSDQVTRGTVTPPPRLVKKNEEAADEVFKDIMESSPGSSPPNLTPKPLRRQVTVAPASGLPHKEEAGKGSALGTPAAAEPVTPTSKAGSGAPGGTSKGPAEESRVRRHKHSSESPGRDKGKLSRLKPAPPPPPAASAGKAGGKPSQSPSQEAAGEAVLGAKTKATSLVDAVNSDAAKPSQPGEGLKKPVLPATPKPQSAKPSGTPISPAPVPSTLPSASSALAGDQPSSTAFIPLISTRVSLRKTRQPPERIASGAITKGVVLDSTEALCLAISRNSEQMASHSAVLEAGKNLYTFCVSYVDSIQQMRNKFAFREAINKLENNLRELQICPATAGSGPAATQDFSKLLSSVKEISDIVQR
Chain of Atypical kinase COQ8A, mitochondrial (Homo sapiens) (Q8NI60 163-647 limits assumed): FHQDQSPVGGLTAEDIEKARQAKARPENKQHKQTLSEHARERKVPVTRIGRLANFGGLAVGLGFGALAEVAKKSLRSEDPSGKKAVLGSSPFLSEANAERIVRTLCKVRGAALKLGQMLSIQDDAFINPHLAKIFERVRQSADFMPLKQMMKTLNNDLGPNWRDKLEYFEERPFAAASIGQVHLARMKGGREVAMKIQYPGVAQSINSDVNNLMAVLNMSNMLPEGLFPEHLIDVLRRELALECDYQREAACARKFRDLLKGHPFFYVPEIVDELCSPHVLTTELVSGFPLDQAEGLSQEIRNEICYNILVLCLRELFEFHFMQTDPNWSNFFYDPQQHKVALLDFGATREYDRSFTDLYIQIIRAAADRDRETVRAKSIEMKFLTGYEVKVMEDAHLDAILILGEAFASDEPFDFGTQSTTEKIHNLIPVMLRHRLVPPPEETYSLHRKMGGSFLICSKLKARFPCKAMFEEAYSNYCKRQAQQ
Chain of Serine/threonine-protein kinase PAK 4 (Homo sapiens) (O96013 whole entry, looked up): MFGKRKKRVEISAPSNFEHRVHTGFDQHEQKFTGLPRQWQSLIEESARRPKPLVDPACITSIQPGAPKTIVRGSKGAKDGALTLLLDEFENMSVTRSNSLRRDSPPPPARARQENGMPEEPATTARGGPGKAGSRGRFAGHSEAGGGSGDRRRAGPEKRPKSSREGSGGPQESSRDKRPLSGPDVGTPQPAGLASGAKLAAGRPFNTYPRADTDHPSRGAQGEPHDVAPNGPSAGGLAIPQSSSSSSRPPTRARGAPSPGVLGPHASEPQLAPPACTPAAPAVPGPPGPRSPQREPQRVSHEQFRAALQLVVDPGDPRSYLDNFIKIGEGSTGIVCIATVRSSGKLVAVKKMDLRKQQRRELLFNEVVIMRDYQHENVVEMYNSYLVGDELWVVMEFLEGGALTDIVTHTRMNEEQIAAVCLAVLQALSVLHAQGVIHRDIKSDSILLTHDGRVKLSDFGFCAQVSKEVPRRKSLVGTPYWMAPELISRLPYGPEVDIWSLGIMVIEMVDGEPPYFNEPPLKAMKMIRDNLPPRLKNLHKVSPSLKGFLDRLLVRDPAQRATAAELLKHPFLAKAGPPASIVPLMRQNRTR
Chain of 5'-AMP-activated protein kinase catalytic subunit alpha-2 (Homo sapiens) (P54646 whole entry, looked up): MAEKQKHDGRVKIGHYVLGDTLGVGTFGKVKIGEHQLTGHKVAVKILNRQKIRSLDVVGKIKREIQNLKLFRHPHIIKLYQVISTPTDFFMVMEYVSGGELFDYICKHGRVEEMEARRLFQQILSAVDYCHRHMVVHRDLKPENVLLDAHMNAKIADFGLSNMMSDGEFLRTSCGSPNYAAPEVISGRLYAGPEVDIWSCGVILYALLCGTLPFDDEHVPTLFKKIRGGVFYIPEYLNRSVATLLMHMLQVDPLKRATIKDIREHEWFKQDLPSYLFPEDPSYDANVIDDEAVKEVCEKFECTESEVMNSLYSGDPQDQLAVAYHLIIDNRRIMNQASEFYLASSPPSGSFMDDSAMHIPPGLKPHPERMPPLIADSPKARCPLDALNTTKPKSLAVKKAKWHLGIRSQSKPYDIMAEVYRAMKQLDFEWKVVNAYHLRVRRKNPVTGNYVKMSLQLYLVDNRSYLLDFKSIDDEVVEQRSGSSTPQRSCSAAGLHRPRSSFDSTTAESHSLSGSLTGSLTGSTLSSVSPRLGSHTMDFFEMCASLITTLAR

For orientation: inhibition means the drop in the measured response relative to a control, in per cent. Consider `FC(F)(F)c1ccc(Cl)cc1CN1CCNc2ncc(-c3ccnc(N4CCNCC4)c3)cc21`, for which the inhibition in assay [1], in assay [2], in assay [3], in assay [4], in [5] and in [6] was less than 50% each time. The inhibition was 96% in [7], less than 50% in assay [8] and less than 50% in assay [9].
For the compound `CN1CCN(c2ccc(-c3cnc4c(c3)N(Cc3cc(Cl)ccc3Cl)CCN4)cn2)CC1`, the inhibition in assay [1], in [2], in assay [3], in assay [4], in assay [5] and in [6] was less than 50% in each case. Further, the inhibition was 87% in assay [7], less than 50% in assay [8] and less than 50% in [9].
Regarding `COC1CCN(C(=O)c2ccc(-c3cnc4c(c3)N(Cc3cc(Cl)ccc3C(F)(F)F)CCN4)cc2)CC1`, the inhibition in assay [1], in assay [2], in assay [3], in [4], in [6] and in assay [7] was less than 50% throughout. For the same compound, the inhibition in assay [9] was less than 50%.
For `O=C(c1ccc(-c2cnc3c(c2)N(Cc2cc(Cl)ccc2C(F)(F)F)CCN3)cc1)N1CCCCC1`, the inhibition in assay [1], in [2], in assay [3], in assay [4], in [6] and in [7] was less than 50% throughout. In addition, the inhibition in assay [9] was less than 50%.
Take `O=C(O)c1ccc(-c2cnc3c(c2)N(Cc2cc(Cl)ccc2C(F)(F)F)CCN3)cc1`: the inhibition in assay [1], in [2], in assay [3], in [4], in assay [6] and in assay [7] was less than 50% throughout. Moreover, the inhibition in assay [9] was less than 50%.
Take `CN1CCN(c2ccc(-c3cnc4c(c3)N(Cc3cc(F)ccc3F)CCN4)cn2)CC1`: the inhibition was less than 50% in assay [1]; less than 50% in [2]; 59% in [3]; less than 50% in [4]; less than 50% in assay [5]; less than 50% in assay [6]. In addition, the inhibition in [7] is 56.5%; in [8], less than 50%; in assay [9] it was less than 50%.
`O=C(c1ccc(-c2cnc3c(c2)N(Cc2cc(Cl)ccc2C(F)(F)F)CCN3)cc1)N1CCC(N2CCCC2)CC1`: the inhibition in [1] was less than 50%; in [2], less than 50%; in [3] it was less than 50%; in [4] it was less than 50%; in [6], less than 50%; in assay [7], 89.5%. This compound returned an inhibition in assay [9] of less than 50%.
As to `CN1CCN(c2ccc(-c3cnc4c(c3)N(Cc3c(F)ccc(F)c3Cl)CCN4)cn2)CC1`, the inhibition was less than 50% in assay [1]; less than 50% in [2]; 84% in assay [3]; less than 50% in assay [4]; less than 50% in assay [5]; less than 50% in [6]. Also, the inhibition in [7] is 73%; in assay [8] it was less than 50%; in [9], less than 50%.
Take `CC(=O)N1CCN(c2cc(-c3cnc4c(c3)N(Cc3cc(Cl)ccc3C(F)(F)F)CCN4)ccn2)CC1`: the inhibition in assay [1], in assay [2], in assay [3], in assay [4], in assay [5] and in [6] was less than 50% in each case. Further, the results for the inhibition in [7], in assay [8] and in assay [9] were 75%, less than 50% and less than 50%, respectively.
As for `CN1CCN(c2ccc(-c3cnc4c(c3)N(Cc3cc(Cl)ccc3C(F)(F)F)CCN4)cn2)CC1`, the inhibition in [1], in assay [2], in assay [3], in [4], in assay [5] and in [6] was less than 50% each time. Moreover, the inhibition in [7], in assay [8] and in assay [9] was less than 50% in each case.
